Assay results from ChEMBL document CHEMBL4513216, “Probing the Open Global Health Chemical Diversity Library for Multistage-Active Starting Points for Next-Generation Antimalarials” (ACS Infect Dis, 2020).

Assay: Toxicity liver stage against HepG2, at 10uM
Assay type: cell-based
Design: test concentration 10 uM, cell line HepG2-A16-CD81EGFP
Details: human, HepG2-A16-CD81EGFP cells; read-out: INHIBITION
Method in brief: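 Uninfected HepG2-A16-CD81EGFP cells, 3 × 10^3 per well, 1536-well, plated on prespotted compound at 10 μM final, parasite-free screening media added to match infected plates; puromycin 10 μM positive, DMSO 0.5% negative; run in parallel with 48 h PbLuc assay at 37 °C, 5% CO2; viability by CellTiter-Glo luminescence, normalized to controls.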
In the case of `CN(C)[C@@H]1CCN(C(=O)c2ccccn2)[C@H]1Cc1ccncc1`, the cytotoxicity at 10 µM was -63.6%.
For `Cc1cccc(CN2C(=O)CCC23CCN(c2ccccn2)CC3)n1`, the cytotoxicity at 10 µM was 3.2%.
With `O=C(c1cccc(C2CCNC2)c1)N1CCC(N2CCC(O)CC2)CC1` (stereo not given) the cytotoxicity at 10 µM was 2.18%.
`CCN(Cc1ccncc1)C(=O)C(C)n1ccnc1C(C)C` (stereo not given) showed a cytotoxicity at 10 µM of 2.79%.
`N#Cc1cn(CCN2CCc3ccccc3C2)c(=O)[nH]c1=O` gave a cytotoxicity at 10 µM of 4.47%.
Compound `Cn1cc(C2CC(=O)NC23CCN(Cc2ccncc2)CC3)cn1` (stereo not given) has a cytotoxicity at 10 µM of 13.2%.
With `O=C(CCC1CCCO1)NCCCC(=O)Nc1ccc(Cl)cc1` (stereo not given) the cytotoxicity at 10 µM was -0.649%.
In the case of `COCCN1C[C@H]2CCN(C(=O)Nc3ccccc3C)CC[C@H]2S1(=O)=O`, the cytotoxicity at 10 µM was 0.64%.
`COc1cccc(CCC(=O)N2CCC[C@@H](N)[C@@H]2c2ccccc2F)c1` showed a cytotoxicity at 10 µM of 8.3%.
`CCOc1cc(C(=O)NS(=O)(=O)c2cccc(C#N)c2)ccc1OC` showed a cytotoxicity at 10 µM of -6.69%.
Work on `COc1cccc(COCC(O)CN2CC(n3cccn3)C2)c1` (stereo not given) yielded a cytotoxicity at 10 µM of -8.52%.
With `CNS(=O)(=O)Cc1ccc(CNc2cncc(-n3cccn3)n2)cc1` the cytotoxicity at 10 µM was -4.66%.
Work on `COc1ccccc1C(O)CNc1c(C#N)c(=O)n(C)c(=O)n1C` (stereo not given) yielded a cytotoxicity at 10 µM of -2.9%.
`c1cn(-c2cncc(C3CCNCC3)n2)cn1` gave a cytotoxicity at 10 µM of -32.5%.
With `CN1CCc2nc(C3CCCCN3Cc3ccccc3Cl)ncc2C1` (stereo not given) the cytotoxicity at 10 µM was -27.7%.
Compound `Cc1nc(-c2ccc(Cl)s2)sc1C(=O)NCCCC(N)=O` has a cytotoxicity at 10 µM of -5.6%.
`Cc1cnn(CCC(=O)N2CCN(c3nc(C)cs3)CC2)c1` showed a cytotoxicity at 10 µM of -11.9%.
For `Cc1cnn(CC2CCCN2Cc2nccn2C)c1` (stereo not given), the cytotoxicity at 10 µM was 3.54%.
With `COC1CCN(Cc2csc(C(C)C)n2)CC1` the cytotoxicity at 10 µM was 3.32%.
Compound `CCNC(=O)NC[C@H]1COCc2nc3cc(C)ccc3n21` has a cytotoxicity at 10 µM of 3.72%.
With `CCNc1ncnc2c1CN(C1CCCNCC1)C(=O)CN2C` (stereo not given) the cytotoxicity at 10 µM was 5.5%.
`COCCC(=O)N1CCCN(Cc2nccn2C(C)C)CC1` gave a cytotoxicity at 10 µM of -10.1%.
With `COc1cc(CNC(=O)Nc2nnc(C(F)(F)F)s2)ccc1O` the cytotoxicity at 10 µM was -2.83%.
In the case of `COc1ccc(C(=O)N2CCCS2(=O)=O)cc1`, the cytotoxicity at 10 µM was -1.88%.
`CCOCC1CN(C(=O)CS(C)(=O)=O)Cc2cnn(C)c21` (stereo not given) showed a cytotoxicity at 10 µM of -6.63%.
In the case of `COc1ccccc1S(=O)(=O)CCOC(C)C`, the cytotoxicity at 10 µM was 6.24%.
In the case of `CNC(=O)[C@H]1C[C@@H]2CN(S(=O)(=O)Cc3ccccc3)C[C@@H]2N1C`, the cytotoxicity at 10 µM was -5.06%.
For `O=C(O)c1c(-c2ccncc2)ncc2c1CCN(C1CCOC1)C2` (stereo not given), the cytotoxicity at 10 µM was 15%.
`CC(C)Cc1nc(COc2ccc(N(C)C(N)=O)cc2)no1` gave a cytotoxicity at 10 µM of 30.5%.
With `CC(=O)N(Cc1noc(C)n1)C1CCN(Cc2ccncc2Cl)C1` (stereo not given) the cytotoxicity at 10 µM was 5.87%.
`CC(NCc1cnn(C)c1)c1ccc(OCc2nccn2C)cc1` (stereo not given) gave a cytotoxicity at 10 µM of -7.16%.
Compound `CC(C)NC(=O)N1C[C@@H]2C[C@H](C(=O)N3CCCC3)[C@H](C1)O2` has a cytotoxicity at 10 µM of -101%.
`COc1ccccc1C(=O)N1CC2(COC(C)(C)OC2)C1` gave a cytotoxicity at 10 µM of -6.4%.
In the case of `c1ccc(OCCSC2=NCCN2)cc1`, the cytotoxicity at 10 µM was 1.52%.
With `CC1c2ncc(Cn3cncn3)n2CCN1C1CCOCC1` (stereo not given) the cytotoxicity at 10 µM was 4.28%.
Work on `Cc1cc2nc(CO[C@H]3CN(C4CCC4)C[C@H]3F)[nH]c2cc1C` yielded a cytotoxicity at 10 µM of 1.56%.
Work on `CC(Cn1cncn1)NCc1nncn1C1CCCCC1` (stereo not given) yielded a cytotoxicity at 10 µM of -10.4%.
With `O=C(CCn1cc(Cl)cn1)N1CCN(CCOc2ccccc2)CC1` the cytotoxicity at 10 µM was 4.92%.
Compound `Cc1cccc(N2CCN(Cc3nc(CC4CC4)no3)CC2)n1` has a cytotoxicity at 10 µM of -10.1%.
`O=C(c1csnn1)N1CCc2ccccc21` gave a cytotoxicity at 10 µM of 5.35%.
For `Cc1cncc(CN2C[C@@H](O)[C@H](Oc3ccccc3)C2)c1`, the cytotoxicity at 10 µM was 0.442%.
Compound `CCc1ncc(CN2C[C@@H]3C[C@@H](O)CN3C[C@@H]2Cc2ccccc2)cn1` has a cytotoxicity at 10 µM of -5.02%.
With `COCCn1c(=O)n(Cc2ccccc2C)c2cc(C(=O)O)ccc21` the cytotoxicity at 10 µM was -1.79%.
Work on `Cc1nc[nH]c1CN1CCn2nc(CN3CC[C@H](F)C3)cc2C1` yielded a cytotoxicity at 10 µM of 5.01%.
Work on `O=C(N1CCOCC1)[C@@]12CCO[C@@H]1CCN(Cc1cccc(F)c1)C2` yielded a cytotoxicity at 10 µM of 10.8%.
